Consider two compounds from ChEMBL document CHEMBL1681705, “Optimisation of ITK inhibitors through successive iterative design cycles” (Bioorg Med Chem Lett, 2011).

In assay [1] the target is Glycogen synthase kinase-3 beta (Homo sapiens) (UniProt P49841). Kind of assay: Inhibition of GSK3-beta at 0.1 uM; values are per cent of control.
For assay [2], the target named is Proto-oncogene tyrosine-protein kinase receptor Ret (Homo sapiens) (UniProt P07949). Kind of assay: Inhibition of Ret at 0.1 uM; values are per cent of control.
Proto-oncogene tyrosine-protein kinase receptor Ret (Homo sapiens), sequence (P07949 whole entry): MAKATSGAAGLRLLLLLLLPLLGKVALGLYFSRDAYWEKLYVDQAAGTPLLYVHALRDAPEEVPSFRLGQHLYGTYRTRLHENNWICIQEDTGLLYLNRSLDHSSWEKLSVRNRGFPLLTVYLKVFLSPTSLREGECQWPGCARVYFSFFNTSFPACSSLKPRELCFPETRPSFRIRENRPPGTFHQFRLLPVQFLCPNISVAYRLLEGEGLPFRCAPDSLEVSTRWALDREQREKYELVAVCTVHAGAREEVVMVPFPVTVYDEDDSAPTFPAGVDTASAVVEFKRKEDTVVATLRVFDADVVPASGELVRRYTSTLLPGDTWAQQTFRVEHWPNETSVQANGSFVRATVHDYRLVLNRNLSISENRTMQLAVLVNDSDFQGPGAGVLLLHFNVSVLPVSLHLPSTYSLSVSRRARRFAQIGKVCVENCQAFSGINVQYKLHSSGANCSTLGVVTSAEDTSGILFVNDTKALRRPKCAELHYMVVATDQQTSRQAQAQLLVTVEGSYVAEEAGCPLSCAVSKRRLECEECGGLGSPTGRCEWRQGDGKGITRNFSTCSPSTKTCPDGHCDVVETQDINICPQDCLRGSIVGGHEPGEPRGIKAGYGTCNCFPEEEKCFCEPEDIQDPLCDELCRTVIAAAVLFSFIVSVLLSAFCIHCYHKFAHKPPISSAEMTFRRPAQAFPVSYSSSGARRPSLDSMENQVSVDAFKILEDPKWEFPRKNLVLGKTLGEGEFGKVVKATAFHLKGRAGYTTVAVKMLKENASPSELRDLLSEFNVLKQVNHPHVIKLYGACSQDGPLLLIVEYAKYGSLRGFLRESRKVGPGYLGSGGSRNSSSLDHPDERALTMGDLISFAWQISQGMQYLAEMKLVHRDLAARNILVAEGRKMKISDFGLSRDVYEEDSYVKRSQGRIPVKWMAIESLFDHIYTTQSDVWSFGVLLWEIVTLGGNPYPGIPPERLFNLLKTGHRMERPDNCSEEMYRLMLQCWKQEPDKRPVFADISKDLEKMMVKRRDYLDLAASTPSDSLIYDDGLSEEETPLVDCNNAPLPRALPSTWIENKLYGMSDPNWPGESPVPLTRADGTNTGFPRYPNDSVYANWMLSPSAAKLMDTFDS
The target of assay [3] is Tyrosine-protein kinase Lyn (Homo sapiens) (UniProt P07948). Kind of assay: Inhibition of Lyn at 1 uM. In a few lines:
(§1)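 Single-point screen within a 108-kinase selectivity panel. Each kinase was tested with inhibitor at 0.1 and 1.0 micromolar, and activity was recorded as percent inhibition.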

The target in assay [4] is T1, Dual specificity mitogen-activated protein kinase kinase 7 (Homo sapiens) (UniProt O14733).
T1 sequence (whole entry): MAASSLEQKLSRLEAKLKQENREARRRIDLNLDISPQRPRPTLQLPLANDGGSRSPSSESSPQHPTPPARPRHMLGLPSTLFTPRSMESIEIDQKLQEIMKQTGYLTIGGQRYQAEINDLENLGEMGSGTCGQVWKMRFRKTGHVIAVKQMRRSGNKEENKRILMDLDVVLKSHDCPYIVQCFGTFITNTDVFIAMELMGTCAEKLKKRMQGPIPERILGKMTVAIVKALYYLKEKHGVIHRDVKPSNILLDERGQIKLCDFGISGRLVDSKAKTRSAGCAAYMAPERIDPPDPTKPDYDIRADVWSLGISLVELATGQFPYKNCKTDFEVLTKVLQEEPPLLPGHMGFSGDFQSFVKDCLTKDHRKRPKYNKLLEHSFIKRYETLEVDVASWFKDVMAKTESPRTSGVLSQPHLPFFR
Kind of assay: Inhibition of MKK7beta at 1 uM. The method, boiled down:
as §1

Assay [5] concerns the target T2, Ephrin type-B receptor 3 (Homo sapiens) (UniProt P54753).
T2 sequence (whole entry): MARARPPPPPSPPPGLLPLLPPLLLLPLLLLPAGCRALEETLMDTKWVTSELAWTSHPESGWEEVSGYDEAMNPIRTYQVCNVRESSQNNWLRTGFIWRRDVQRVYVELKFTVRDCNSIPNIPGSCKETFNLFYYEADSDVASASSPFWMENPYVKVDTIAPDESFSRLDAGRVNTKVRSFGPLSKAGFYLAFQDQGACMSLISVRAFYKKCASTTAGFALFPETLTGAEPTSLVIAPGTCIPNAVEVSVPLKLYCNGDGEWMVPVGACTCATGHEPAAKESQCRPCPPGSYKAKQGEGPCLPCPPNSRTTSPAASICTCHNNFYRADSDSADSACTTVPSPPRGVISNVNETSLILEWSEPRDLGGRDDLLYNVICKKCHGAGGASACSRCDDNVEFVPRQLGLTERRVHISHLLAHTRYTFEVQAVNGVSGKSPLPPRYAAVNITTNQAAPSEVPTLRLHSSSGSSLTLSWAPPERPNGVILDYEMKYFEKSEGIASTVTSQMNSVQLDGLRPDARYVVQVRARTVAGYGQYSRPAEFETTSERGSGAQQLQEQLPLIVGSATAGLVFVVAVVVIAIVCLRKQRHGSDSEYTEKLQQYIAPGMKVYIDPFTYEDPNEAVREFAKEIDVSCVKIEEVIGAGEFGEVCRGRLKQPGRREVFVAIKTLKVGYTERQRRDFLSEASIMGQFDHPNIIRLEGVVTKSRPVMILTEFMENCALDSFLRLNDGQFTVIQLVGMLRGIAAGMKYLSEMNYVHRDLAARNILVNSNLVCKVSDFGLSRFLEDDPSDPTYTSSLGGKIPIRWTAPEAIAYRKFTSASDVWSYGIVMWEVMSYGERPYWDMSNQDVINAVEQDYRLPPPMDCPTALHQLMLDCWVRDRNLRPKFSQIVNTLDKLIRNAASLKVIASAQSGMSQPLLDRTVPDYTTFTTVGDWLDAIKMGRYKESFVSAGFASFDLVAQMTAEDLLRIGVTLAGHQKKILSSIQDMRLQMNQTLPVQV
Kind of assay: Inhibition of EphB3 at 1 uM; values are per cent of control.

Assay [6] addresses Ephrin type-A receptor 5 (Homo sapiens) (UniProt P54756). Kind of assay: Inhibition of EphA5 at 1 uM; values are per cent of control.
Assay [7] has as its target T3, Serine/threonine-protein kinase D2 (Homo sapiens) (UniProt Q9BZL6).
T3 sequence (whole entry): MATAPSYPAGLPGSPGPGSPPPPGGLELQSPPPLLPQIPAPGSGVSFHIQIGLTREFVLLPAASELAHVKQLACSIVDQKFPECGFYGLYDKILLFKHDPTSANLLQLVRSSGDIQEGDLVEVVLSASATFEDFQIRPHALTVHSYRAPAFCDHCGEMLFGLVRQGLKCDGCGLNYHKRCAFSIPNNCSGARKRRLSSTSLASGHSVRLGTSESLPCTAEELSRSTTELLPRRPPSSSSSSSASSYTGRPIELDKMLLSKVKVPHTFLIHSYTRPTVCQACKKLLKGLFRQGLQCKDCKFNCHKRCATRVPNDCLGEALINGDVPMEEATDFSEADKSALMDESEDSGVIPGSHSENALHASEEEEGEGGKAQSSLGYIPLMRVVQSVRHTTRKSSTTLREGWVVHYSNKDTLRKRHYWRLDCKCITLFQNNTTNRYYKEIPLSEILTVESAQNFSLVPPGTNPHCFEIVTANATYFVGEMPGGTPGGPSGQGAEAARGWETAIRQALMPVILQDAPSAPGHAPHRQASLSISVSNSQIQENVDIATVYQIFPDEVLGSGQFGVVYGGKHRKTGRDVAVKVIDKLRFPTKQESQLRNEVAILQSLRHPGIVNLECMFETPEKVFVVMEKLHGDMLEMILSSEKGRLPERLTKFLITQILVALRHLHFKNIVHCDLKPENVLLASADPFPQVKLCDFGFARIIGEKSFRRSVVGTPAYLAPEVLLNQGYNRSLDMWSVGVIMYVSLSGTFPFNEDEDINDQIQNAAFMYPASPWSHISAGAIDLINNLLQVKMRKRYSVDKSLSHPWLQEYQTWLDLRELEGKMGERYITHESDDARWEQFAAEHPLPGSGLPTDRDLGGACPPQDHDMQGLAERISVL
Kind of assay: Inhibition of PKD2 at 1 uM; values are per cent of control.

Assay [8] has as its target Ephrin type-A receptor 7 (Homo sapiens) (UniProt Q15375). Kind of assay: Inhibition of EphA7 at 1 uM; values are per cent of control.
Assay [9] has as its target Myosin light chain kinase, smooth muscle (Homo sapiens) (UniProt Q15746). Kind of assay: Inhibition of MLCK at 1 uM; values are per cent of control.
In assay [10] the target is Fibroblast growth factor receptor 4 (Homo sapiens) (UniProt P22455). Kind of assay: Inhibition of FGFR4 at 1 uM; values are per cent of control.
Fibroblast growth factor receptor 4 (Homo sapiens), sequence (P22455 22-802 limits assumed): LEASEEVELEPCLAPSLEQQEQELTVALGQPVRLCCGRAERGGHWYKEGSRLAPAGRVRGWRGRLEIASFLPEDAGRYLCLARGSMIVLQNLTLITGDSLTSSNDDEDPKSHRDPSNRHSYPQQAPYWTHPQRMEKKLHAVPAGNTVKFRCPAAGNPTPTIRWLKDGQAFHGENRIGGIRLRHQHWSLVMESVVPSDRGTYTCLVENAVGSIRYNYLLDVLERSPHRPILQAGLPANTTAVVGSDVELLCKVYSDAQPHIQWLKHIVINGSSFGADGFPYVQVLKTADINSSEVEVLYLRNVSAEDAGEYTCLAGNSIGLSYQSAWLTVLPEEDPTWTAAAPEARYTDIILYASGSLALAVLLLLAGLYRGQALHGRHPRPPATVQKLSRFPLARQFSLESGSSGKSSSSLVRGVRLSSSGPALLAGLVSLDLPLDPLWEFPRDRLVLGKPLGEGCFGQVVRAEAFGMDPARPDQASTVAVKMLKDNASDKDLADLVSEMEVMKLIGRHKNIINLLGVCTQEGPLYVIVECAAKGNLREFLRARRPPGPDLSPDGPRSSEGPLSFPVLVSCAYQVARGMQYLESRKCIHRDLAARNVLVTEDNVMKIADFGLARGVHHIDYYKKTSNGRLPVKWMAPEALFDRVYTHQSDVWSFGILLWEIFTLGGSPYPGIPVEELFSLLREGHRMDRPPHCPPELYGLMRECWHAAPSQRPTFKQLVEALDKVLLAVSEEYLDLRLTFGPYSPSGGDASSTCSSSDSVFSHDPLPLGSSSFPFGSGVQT

Each structure is given as a SMILES string.

Tyrosine-protein kinase Lyn (Homo sapiens), sequence (P07948 2-512 limits assumed): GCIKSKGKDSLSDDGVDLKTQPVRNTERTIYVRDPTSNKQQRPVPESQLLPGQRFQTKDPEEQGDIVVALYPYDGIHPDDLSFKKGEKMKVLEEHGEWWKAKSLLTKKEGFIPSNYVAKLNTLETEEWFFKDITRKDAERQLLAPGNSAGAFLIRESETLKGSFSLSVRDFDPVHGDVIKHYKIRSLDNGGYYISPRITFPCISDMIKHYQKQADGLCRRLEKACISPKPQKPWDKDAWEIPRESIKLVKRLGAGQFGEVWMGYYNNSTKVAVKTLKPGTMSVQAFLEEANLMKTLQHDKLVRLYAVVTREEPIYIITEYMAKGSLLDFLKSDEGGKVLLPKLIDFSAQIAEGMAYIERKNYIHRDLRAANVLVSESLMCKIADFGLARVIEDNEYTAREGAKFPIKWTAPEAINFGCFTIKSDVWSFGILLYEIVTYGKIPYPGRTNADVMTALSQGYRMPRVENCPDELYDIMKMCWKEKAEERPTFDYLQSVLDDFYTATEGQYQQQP
Glycogen synthase kinase-3 beta (Homo sapiens), sequence (P49841 whole entry, looked up): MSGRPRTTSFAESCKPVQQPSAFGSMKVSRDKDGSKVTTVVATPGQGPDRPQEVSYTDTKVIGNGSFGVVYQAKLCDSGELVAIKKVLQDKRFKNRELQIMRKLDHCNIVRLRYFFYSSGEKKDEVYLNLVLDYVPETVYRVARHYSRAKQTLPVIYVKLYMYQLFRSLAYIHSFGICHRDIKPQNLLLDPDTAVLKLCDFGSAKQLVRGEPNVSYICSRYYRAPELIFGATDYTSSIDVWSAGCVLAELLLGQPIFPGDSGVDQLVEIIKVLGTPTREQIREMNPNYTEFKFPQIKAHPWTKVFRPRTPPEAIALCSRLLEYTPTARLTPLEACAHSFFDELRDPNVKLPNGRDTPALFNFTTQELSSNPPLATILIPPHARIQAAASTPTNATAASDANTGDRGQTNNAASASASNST
Ephrin type-A receptor 7 (Homo sapiens), sequence (Q15375 28-998 limits assumed): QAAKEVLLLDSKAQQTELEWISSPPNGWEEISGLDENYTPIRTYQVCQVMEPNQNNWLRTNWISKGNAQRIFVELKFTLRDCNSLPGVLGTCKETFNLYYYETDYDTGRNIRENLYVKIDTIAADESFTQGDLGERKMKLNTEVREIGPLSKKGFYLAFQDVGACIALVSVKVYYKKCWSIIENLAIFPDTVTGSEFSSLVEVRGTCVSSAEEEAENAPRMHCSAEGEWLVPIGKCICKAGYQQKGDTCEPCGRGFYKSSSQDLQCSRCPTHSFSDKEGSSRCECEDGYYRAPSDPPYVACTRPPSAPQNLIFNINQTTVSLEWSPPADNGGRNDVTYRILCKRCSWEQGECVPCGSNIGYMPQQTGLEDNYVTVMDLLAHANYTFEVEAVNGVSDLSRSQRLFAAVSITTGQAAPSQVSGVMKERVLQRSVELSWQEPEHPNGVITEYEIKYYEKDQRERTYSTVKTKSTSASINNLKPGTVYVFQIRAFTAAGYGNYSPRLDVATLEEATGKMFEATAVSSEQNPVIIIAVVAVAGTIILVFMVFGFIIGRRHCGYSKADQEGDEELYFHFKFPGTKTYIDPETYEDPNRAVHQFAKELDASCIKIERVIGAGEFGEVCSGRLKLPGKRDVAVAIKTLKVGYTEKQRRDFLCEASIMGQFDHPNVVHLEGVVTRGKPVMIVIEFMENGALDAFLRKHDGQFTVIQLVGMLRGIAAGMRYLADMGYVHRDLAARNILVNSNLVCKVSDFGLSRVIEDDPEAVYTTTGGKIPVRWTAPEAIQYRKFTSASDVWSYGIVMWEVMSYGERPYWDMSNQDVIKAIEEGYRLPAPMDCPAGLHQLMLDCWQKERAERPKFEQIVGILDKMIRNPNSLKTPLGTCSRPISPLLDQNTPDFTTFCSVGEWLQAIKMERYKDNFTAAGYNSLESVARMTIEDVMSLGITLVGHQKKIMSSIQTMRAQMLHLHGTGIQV
Ephrin type-A receptor 5 (Homo sapiens), sequence (P54756 whole entry): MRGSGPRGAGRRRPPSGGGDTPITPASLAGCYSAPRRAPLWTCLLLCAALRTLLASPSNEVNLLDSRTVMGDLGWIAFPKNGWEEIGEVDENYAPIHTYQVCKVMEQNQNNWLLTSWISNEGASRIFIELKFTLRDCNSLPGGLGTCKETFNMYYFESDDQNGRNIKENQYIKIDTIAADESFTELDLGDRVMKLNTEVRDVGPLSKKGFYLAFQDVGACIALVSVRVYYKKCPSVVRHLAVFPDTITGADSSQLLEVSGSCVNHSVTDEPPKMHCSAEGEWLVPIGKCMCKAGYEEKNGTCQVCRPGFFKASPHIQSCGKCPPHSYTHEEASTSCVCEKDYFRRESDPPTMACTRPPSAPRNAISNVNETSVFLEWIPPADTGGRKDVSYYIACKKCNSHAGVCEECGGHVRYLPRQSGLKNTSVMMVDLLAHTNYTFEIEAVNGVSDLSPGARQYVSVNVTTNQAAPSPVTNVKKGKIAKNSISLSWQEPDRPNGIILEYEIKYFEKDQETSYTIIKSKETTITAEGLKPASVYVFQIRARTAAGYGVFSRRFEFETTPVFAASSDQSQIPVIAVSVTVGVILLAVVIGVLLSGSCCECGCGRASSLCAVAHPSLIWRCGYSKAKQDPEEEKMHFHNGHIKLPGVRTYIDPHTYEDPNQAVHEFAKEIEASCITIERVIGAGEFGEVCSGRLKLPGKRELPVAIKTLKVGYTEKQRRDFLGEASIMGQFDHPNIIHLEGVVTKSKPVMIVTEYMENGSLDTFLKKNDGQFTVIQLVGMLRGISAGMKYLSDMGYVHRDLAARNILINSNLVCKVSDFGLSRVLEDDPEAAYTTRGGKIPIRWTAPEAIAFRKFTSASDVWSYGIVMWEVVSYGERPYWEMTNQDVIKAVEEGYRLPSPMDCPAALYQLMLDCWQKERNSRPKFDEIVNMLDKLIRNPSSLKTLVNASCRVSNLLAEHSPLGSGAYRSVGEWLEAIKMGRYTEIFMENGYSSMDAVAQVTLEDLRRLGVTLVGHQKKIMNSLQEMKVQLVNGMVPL

On to `Cc1ccc2cc(-c3n[nH]c4ccc(NC5CCNC5)cc34)[nH]c2c1` (stereo not given), for which the residual activity (usually the signal under treatment as a percentage of the control signal) in [1] was 97%; in [2] it was 8%; in assay [5], 105%; in [6], 50%; in assay [7], 12%; in assay [8] it was 16%. For the same compound, the residual activity in [9] amounted to 44%; in [10], 6%. In addition, the inhibition – broadly, the percentage by which the read-out fell short of the control – came to 1% in assay [3] and 52% in [4].
Regarding `Cc1ccc2cc(-c3n[nH]c4ccc(NC5CCN(Cc6ccccc6)CC5)cc34)[nH]c2c1`, the residual activity in assay [1] was 97%; in assay [2] it was 0%; in assay [5], 119%; in assay [6], 22%; in assay [7] it was 80%; in [8], 16%. Further, the values for the residual activity in assay [9] and in [10] were 63% and 10%, respectively. Besides, the inhibition in [3] was determined as 0%; in assay [4] it was 95%.
